One block for each compound: values may come before it. Active and inactive are the calls of the source. No cut-off for these calls is given here.
Experiments:
Brain [1] = assay: Drug uptake in Sprague-Dawley rat brain at 300 mg/kg, po administered for 14 days measured 4 hrs post dose on day 1, 3, 7 and 14; conditions: in vivo
[2] = Drug metabolism in Sprague-Dawley rat epididymal fat assessed as salicylic acid formation at 300 mg/kg, po administered for 14 days followed by 7 day washout cycle measured on day 21; assay type: ADME, organism-based, Epididymal fat pad; conditions: in vivo
Plasma [3] = assay: Drug metabolism in Sprague-Dawley rat plasma assessed as N-(2-aminoethyl)-2-hydroxy-benzamide formation at 300 mg/kg, po measured up to 24 hrs post dose; assay type: ADME, organism-based; conditions: in vivo
Procedure, shortened: (§1)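 Single oral dose of 300 mg/kg to Sprague Dawley rats. Plasma collected at 0, 0.5, 1, 2, 4, 8 and 24 hr. Analytes were the parent, the salicylate-linker and linker-DHA metabolites, salicylic acid and salicyluric acid; Cmax and AUClast derived.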

Liver [4] = assay: Drug metabolism in Sprague-Dawley rat liver assessed as salicylic acid formation at 300 mg/kg, po administered for 7 days measured 4 hrs post dose on day 7; assay type: ADME, organism-based; conditions: in vivo
Procedure, shortened: (§2)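 Male Sprague Dawley rats, groups of 4, dosed orally at 300 mg/kg once daily for 14 days. Animals killed on days 1, 3, 7 and 14, with plasma, brain, epididymal fat, liver and muscle taken 4 hr after dosing. Parent, salicylic acid and salicyluric acid were measured.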

Brain [5] = assay: Drug metabolism in Sprague-Dawley rat brain assessed as salicylic acid formation at 300 mg/kg, po administered for 14 days followed by 7 day washout cycle measured on day 21; assay type: ADME, organism-based; conditions: in vivo
[6] = Inhibition of NFkappaB in mouse RAW264.7 cells preincubated for 2 hrs followed by LPS addition for 3 hrs by luciferase reporter gene assay relative to control; assay type: cell-based
Muscle tissue [7] = assay: Drug uptake in Sprague-Dawley rat muscle at 300 mg/kg, po administered for 14 days followed by 7 day washout cycle measured on day 21; assay type: ADME, organism-based; conditions: in vivo
Plasma [8] = assay: Drug metabolism in Sprague-Dawley rat plasma assessed as (4Z,7Z,10Z,13Z,16Z,19Z)-N-(2-aminoethyl)docosa-4,7,10,13,16,19-hexaenamide formation at 300 mg/kg, po measured up to 24 hrs post dose; conditions: in vivo
[9] = Drug uptake in Sprague-Dawley rat epididymal fat at 300 mg/kg, po administered for 14 days followed by 7 day washout cycle measured on day 21; assay type: ADME, organism-based, Epididymal fat pad; conditions: in vivo
Muscle tissue [10] = assay: Drug metabolism in Sprague-Dawley rat muscle assessed as salicylic acid formation at 300 mg/kg, po administered for 14 days followed by 7 day washout cycle measured on day 21; assay type: ADME, organism-based; conditions: in vivo
[11] = Drug metabolism in Sprague-Dawley rat epididymal fat assessed as salicyluric acid formation at 300 mg/kg, po administered for 7 days measured 4 hrs post dose on day 7; assay type: ADME, organism-based, Epididymal fat pad; conditions: in vivo
Procedure, shortened: as §2

Plasma [12] = assay: Drug metabolism in Sprague-Dawley rat plasma assessed as salicyluric acid formation at 300 mg/kg, po administered for 7 days measured 4 hrs post dose on day 7; assay type: ADME, organism-based; conditions: in vivo
Procedure, shortened: as §2

Liver [13] = assay: Drug metabolism in Sprague-Dawley rat liver assessed as salicyluric acid formation at 300 mg/kg, po administered for 14 days followed by 7 day washout cycle measured on day 21; assay type: ADME, organism-based; conditions: in vivo
Plasma [14] = assay: Drug metabolism in Sprague-Dawley rat plasma assessed as salicyluric acid formation at 300 mg/kg, po measured up to 24 hrs post dose; assay type: ADME, organism-based; conditions: in vivo
Procedure, shortened: as §1

Mus musculus = assay: Inhibition of PCSK9 levels in po dosed ApoE*3-Leiden mouse plasma administered for 16 weeks; assay type: functional, organism-based
Procedure, shortened: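 Transgenic ApoE*3-Leiden mice on high-cholesterol Western-type diet dosed over 16 weeks; plasma PCSK9, total cholesterol, triglycerides and lipoprotein profile (VLDL, LDL) assessed at study end.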

Plasma [15] = assay: Drug metabolism in Sprague-Dawley rat plasma assessed as nicotinuric acid levels at 100 mg/kg, po administered as single dose after 6 hrs by LC/MS/MS analysis; assay type: ADME, organism-based; conditions: in vivo
Procedure, shortened: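 Single oral dose to Sprague Dawley rats; plasma collected at 0.25, 0.5, 1, 2, 4 and 6 hr; analytes in plasma quantified by LC/MS/MS.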

[16] = Drug uptake in Sprague-Dawley rat liver at 300 mg/kg, qd administered through oral gavage for 7 days measured 2 hrs post last dose by LC/MS/MS analysis; assay type: ADME, organism-based; conditions: read-out: Drug uptake
[17] = Cmax in portal vein cannulated Sprague-Dawley rat at 30 mg/kg, po measured up to 140 mins; assay type: ADME, organism-based; parameters: dose 30 mg/kg, route oral; conditions: portal vein blood
Procedure, shortened: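 Sprague Dawley rats surgically fitted with indwelling jugular vein and portal vein cannulas; oral dosing, then serial blood draws from both portal and jugular veins at 10, 20, 40 min and 1, 2, 4, 6 hr post dose; plasma analysed for parent and metabolites by LC/MS/MS.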

Plasma [18] = assay: Drug metabolism in Sprague-Dawley rat plasma assessed as niacin linker metabolite N-(2-aminoethyl)nicotinamide formation at 300 mg/kg, qd administered through oral gavage for 7 days measured 2 hrs post last dose by LC/MS/MS analysis; assay type: ADME, organism-based; conditions: in vivo
HepG2 = assay: Inhibition of ApoB secretion in human HepG2 cells after 16 hrs by ELISA; assay type: functional, cell-based
[19] = biological target: T1, Fatty-acid amide hydrolase 1 (Homo sapiens, UniProt O00519); assay: Drug metabolism assessed as human recombinant N-terminal FLAG/C-terminal His-tagged FAAH1 (32 to 579 residues)-mediated compound hydrolysis by measuring release of EPA at 25 uM by LC/MS-MS analysis; assay type: ADME; conditions: TDE = time-dependent effect
T1 sequence (O00519 whole entry): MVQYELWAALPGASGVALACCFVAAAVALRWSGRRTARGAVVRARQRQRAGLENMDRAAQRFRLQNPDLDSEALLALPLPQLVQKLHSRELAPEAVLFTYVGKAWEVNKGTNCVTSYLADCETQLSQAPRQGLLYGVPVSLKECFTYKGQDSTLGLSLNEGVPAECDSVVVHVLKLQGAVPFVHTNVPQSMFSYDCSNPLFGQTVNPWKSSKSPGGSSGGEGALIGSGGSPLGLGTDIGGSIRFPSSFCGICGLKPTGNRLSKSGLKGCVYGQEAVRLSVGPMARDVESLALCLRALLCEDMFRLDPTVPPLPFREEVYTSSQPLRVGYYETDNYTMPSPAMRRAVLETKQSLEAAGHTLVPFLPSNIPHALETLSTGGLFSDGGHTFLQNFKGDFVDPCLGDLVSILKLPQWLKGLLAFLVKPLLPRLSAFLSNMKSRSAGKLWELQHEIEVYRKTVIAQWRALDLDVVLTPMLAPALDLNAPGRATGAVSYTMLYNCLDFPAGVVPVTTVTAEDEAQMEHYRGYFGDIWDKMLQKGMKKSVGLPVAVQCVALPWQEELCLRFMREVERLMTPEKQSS

Liver [20] = assay: Drug metabolism in Sprague-Dawley rat liver assessed as linker EPA metabolite (5Z,8Z,11Z,14Z,17Z)-N-(2-aminoethyl)icosa-5,8,11,14,17-pentaenamide formation at 300 mg/kg, qd administered through oral gavage for 7 days measured 2 hrs post last dose by LC/MS/MS analysis; assay type: ADME, organism-based; conditions: in vivo
Intestine = assay: Drug metabolism in Sprague-Dawley rat intestine assessed as niacin linker metabolite N-(2-aminoethyl)nicotinamide formation at 300 mg/kg, qd administered through oral gavage for 7 days measured 2 hrs post last dose by LC/MS/MS analysis; assay type: ADME, organism-based; conditions: in vivo
Liver [21] = assay: Drug metabolism in Sprague-Dawley rat liver assessed as niacin formation at 300 mg/kg, qd administered through oral gavage for 7 days measured 2 hrs post last dose by LC/MS/MS analysis; assay type: ADME, organism-based; conditions: in vivo, BLD = below limit of detection

Drug uptake (Brain [1]): Not Active
Drug metabolism [2]: metabolite_notdetected
Drug metabolism (Plasma [3]): metabolite_detected
Drug metabolism (Liver [4]): 235.91 ng/g
Drug metabolism (Brain [5]): metabolite_notdetected
IC50 [6]: 25.4 µM
Drug uptake (Muscle tissue [7]): Not Active
Drug metabolism (Plasma [8]): metabolite_notdetected
Drug uptake [9]: Not Active
Drug metabolism (Muscle tissue [10]): metabolite_notdetected
Drug metabolism [11]: 203.71 ng/g
Drug metabolism (Plasma [12]): 764.41 ng/mL
Drug metabolism (Liver [13]): metabolite_notdetected
Drug metabolism (Plasma [14]): metabolite_detected
SMILES: CC/C=C\C/C=C\C/C=C\C/C=C\C/C=C\C/C=C\CCC(=O)NCCNC(=O)c1ccccc1O [EDASALONEXENT]

SMILES: CC/C=C\C/C=C\C/C=C\C/C=C\C/C=C\CCCC(=O)NCCNC(=O)c1cccnc1
inhibition (Mus musculus): Active
Drug metabolism (Plasma [15]): > 200 ng/mL
concentration at 2 h [16]: 7.5 ng/g
Cmax [17]: 418 ng/mL
Drug metabolism (Plasma [18]): 2296 ng/mL
inhibition (HepG2): Dose-dependent effect
IC50 (HepG2; HepG2, 16 h): 27 µM
Drug metabolism [19]: tde
Drug metabolism (Liver [20]): 8.7 ng/g
Drug metabolism (Intestine): 23899 ng/g
Drug metabolism (Liver [21]): BLD
